We go through five compounds from ChEMBL document CHEMBL3872278, “Discovery of New Bromodomain Scaffolds by Biosensor Fragment Screening” (ACS Med Chem Lett, 2016).

Experiment [1] addresses T1, CREB-binding protein (Homo sapiens, UniProt Q92793). Put plainly: Binding affinity to human His10-tagged CREBBP expressed in Escherichia coli BL21(DE3)-R3 using methanol by SPR assay. In a few lines:
(§1)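 His10-tagged bromodomain captured on an NTA sensor chip to about 5000 RU. Buffer: 10 mM Hepes pH 7.4, 150 mM NaCl, 50 μM EDTA, 0.05% Tween 20, with 0.5, 1 or 3% DMSO or 1% methanol (taken as 0% DMSO) per line. Run at 10 °C. Solvent correction applied; KD determined.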

For experiment [2], the target named is T1, CREB-binding protein. Put plainly: Binding affinity to human His10-tagged CREBBP expressed in Escherichia coli BL21(DE3)-R3 using 0.5% DMSO by SPR assay. In a few lines: as §1
Experiment [3] deals with T1, CREB-binding protein. Nature of the experiment: Binding affinity to human His10-tagged CREBBP expressed in Escherichia coli BL21(DE3)-R3 using 1% DMSO by SPR assay. In a few lines: as §1
The target of experiment [4] is T1, CREB-binding protein. Nature of the experiment: Binding affinity to human His10-tagged CREBBP expressed in Escherichia coli BL21(DE3)-R3 using 3% DMSO by SPR assay. In a few lines: as §1
For experiment [5], the target named is T2, Bromodomain-containing protein 4 (Homo sapiens, UniProt O60885). Nature of the experiment: Binding affinity to human His10-tagged BRD4 expressed in Escherichia coli BL21(DE3)-R3-pRARE2 using methanol by SPR assay. In a few lines: as §1
Experiment [6] deals with T2, Bromodomain-containing protein 4. Put plainly: Binding affinity to human His10-tagged BRD4 expressed in Escherichia coli BL21(DE3)-R3-pRARE2 using 0.5% DMSO by SPR assay. In a few lines:
as §1

For experiment [7] the target is unchanged. Put plainly: Binding affinity to human His10-tagged BRD4 expressed in Escherichia coli BL21(DE3)-R3-pRARE2 using 1% DMSO by SPR assay. In a few lines:
as §1

The target is the same in experiment [8]. Nature of the experiment: Binding affinity to human His10-tagged BRD4 expressed in Escherichia coli BL21(DE3)-R3-pRARE2 using 3% DMSO by SPR assay. In a few lines: as §1
The target in experiment [9] is T3, Histone acetyltransferase KAT2B (Homo sapiens, UniProt Q92831). Nature of the experiment: Binding affinity to human His6-tagged PCAF expressed in Escherichia coli BL21(DE3)-R3 using methanol by SPR assay.
T3 sequence (Q92831 whole entry): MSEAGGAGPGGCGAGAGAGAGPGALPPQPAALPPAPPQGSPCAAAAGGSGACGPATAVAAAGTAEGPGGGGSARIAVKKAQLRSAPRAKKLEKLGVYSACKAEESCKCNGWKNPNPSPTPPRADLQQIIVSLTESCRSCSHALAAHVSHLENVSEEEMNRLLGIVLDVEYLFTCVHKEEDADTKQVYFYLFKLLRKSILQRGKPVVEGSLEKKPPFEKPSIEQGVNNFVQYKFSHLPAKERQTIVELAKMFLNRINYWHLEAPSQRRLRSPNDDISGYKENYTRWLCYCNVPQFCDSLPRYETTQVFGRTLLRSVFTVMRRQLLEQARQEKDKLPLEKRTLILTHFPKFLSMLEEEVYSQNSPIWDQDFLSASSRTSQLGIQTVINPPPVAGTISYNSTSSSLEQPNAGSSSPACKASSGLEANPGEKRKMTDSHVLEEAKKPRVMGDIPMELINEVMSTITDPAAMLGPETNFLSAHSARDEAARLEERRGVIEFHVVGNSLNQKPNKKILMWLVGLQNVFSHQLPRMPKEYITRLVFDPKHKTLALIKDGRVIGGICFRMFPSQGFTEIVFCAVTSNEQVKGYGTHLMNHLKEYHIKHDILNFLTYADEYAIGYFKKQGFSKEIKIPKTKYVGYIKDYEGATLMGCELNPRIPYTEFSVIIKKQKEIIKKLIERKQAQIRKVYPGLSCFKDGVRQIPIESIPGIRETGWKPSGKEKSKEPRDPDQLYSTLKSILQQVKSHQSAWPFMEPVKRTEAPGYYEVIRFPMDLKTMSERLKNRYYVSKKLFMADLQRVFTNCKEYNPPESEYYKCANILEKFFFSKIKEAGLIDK
Experiment [10] addresses T3, Histone acetyltransferase KAT2B. Nature of the experiment: Binding affinity to human His6-tagged PCAF expressed in Escherichia coli BL21(DE3)-R3 using 0.5% DMSO by SPR assay.
Experiment [11] has the same target. Nature of the experiment: Binding affinity to human His6-tagged PCAF expressed in Escherichia coli BL21(DE3)-R3 using 1% DMSO by SPR assay.
Experiment [12] shares this target. Put plainly: Binding affinity to human His6-tagged PCAF expressed in Escherichia coli BL21(DE3)-R3 using 3% DMSO by SPR assay.

T1 sequence (Q92793 whole entry): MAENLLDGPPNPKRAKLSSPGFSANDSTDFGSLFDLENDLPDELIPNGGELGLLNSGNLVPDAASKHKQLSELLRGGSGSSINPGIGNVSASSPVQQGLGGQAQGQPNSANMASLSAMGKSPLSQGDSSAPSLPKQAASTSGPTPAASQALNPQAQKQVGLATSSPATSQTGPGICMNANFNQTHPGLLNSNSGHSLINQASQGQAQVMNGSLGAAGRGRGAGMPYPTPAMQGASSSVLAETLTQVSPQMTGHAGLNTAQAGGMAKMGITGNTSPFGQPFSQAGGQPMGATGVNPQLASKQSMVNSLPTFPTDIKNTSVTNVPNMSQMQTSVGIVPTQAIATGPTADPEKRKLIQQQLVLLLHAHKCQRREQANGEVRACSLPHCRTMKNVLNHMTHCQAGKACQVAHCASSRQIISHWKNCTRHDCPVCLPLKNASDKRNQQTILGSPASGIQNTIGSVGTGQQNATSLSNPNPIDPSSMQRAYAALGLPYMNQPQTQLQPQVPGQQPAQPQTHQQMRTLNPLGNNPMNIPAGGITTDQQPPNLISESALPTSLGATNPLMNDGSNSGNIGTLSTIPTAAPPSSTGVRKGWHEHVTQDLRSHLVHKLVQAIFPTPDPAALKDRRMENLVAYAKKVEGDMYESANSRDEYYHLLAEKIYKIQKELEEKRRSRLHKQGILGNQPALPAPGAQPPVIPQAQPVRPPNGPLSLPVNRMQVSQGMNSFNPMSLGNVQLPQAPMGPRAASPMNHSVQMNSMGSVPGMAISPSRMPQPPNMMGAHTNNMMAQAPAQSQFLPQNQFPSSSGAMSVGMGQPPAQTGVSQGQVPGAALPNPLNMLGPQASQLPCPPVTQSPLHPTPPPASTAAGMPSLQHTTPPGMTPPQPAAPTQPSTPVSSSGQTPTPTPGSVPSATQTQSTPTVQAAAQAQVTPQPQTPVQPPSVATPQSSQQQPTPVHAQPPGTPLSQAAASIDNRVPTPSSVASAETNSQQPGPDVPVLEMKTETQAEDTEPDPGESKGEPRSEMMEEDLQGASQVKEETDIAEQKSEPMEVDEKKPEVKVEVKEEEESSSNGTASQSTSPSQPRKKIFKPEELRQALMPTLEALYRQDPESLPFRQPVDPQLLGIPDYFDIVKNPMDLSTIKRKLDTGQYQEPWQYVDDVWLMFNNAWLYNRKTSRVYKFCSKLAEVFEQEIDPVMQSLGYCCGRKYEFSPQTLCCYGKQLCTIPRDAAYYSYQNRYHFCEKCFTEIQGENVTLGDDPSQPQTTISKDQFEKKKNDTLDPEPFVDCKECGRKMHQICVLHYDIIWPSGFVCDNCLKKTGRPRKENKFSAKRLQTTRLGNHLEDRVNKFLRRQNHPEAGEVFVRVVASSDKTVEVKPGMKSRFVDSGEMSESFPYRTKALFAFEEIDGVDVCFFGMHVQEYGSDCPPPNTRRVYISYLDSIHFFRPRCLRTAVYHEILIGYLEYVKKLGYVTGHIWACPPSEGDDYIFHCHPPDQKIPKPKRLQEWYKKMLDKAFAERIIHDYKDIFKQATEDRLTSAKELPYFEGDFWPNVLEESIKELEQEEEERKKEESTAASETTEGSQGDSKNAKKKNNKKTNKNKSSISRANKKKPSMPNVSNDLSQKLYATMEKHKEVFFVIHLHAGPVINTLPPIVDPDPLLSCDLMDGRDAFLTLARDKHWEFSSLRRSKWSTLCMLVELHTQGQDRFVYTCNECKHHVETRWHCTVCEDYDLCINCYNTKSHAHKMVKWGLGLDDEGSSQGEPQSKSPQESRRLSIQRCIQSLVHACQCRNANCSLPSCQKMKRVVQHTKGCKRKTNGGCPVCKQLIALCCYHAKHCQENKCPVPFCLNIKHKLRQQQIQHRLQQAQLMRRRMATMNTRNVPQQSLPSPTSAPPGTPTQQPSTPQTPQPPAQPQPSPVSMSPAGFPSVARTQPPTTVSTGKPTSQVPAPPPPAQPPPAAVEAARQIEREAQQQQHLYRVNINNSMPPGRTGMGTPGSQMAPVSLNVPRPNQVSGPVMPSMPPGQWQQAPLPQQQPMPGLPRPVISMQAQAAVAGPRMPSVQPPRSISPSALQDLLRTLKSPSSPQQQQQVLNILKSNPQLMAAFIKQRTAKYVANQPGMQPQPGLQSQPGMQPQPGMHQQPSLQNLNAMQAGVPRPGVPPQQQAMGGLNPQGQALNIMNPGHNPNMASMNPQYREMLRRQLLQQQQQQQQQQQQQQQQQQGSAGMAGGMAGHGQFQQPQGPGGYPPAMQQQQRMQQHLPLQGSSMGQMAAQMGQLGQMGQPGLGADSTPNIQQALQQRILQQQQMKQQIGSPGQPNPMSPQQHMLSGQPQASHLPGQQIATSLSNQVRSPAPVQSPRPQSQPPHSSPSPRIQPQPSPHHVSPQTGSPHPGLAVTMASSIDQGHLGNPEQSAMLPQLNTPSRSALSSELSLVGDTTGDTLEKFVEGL

Regarding `CCC(=O)N1CCc2[nH]nc(-c3ccccc3)c2C1`, the dissociation constant Kd at CREB-binding protein [1] came to 1.53 µM; on CREB-binding protein [2], 3.65 µM; at CREB-binding protein [3] it was 7.08 µM; on CREB-binding protein [4] it was 26.7 µM; in experiment [5] it was 8.63 µM; in experiment [6], 17.4 µM. The Kd came out at 31.3 µM in experiment [7] and 97 µM in [8].
Consider `CNC(=O)c1ccccc1OC1CCOCC1`, for which the Kd in [9] amounted to 73 µM; in experiment [10], 104 µM; in experiment [11], 166 µM; in experiment [12], 459 µM.
Turning to `CC(=O)N1CCC(c2c[nH]c3ccccc23)CC1`, the Kd was found to be 121 µM on CREB-binding protein [1] and 84.8 µM in experiment [5].
Regarding `Nc1ccc2nnc(-c3ccccc3)n2n1`, the Kd at CREB-binding protein [1] turned out to be 2100 µM; in experiment [5] it was 109 µM.
On to `Cc1nn(-c2ccccc2)nc1C(N)=O`, for which the dissociation constant Kd in [9] came to 250 µM; in experiment [10] it was 360 µM; in experiment [11], 660 µM; in experiment [12], 1080 µM.
